Among the data in ChEMBL document CHEMBL5696442, “Discovery of type II inhibitors of TGFβ-activated kinase 1 (TAK1) and mitogen-activated protein kinase kinase kinase kinase 2 (MAP4K2)” (J Med Chem, 2015) are inhibition and IC50 values, retold here.

Molecules are shown by their SMILES. Active and inactive are the calls of the source. The calls are words filed in the database; no cut-off is given here.

The target of test [1] is Mitogen-activated protein kinase 14 (Homo sapiens, UniProt Q16539). Put plainly: Inhibition of p38 alpha in human A-375 cells at 0.5 uM by KiNativ Profiling analysis relative to control. It counts as cell-based.
The target of test [2] is T1, Tyrosine-protein kinase Fer (Homo sapiens, UniProt P16591). In words: Inhibition of FER Lys1 labeling site in human A-375 cells at 0.5 uM by KiNativ Profiling analysis relative to control. In kind it is cell-based.
Test [3] concerns the target Proto-oncogene tyrosine-protein kinase Src (Homo sapiens, UniProt P12931). In words: Inhibition of SRC (unknown origin) Lys1 labeling site by KiNativ Profiling analysis.
Test [4] deals with T1, Tyrosine-protein kinase Fer. Put plainly: Inhibition of FER Lys1 labeling site harbouring TSVAVKTCKEDLPQELKin human A-375 cells at 5 uM by KiNativ Profiling analysis relative to control. In kind it is cell-based.
Test [5] has as its target Tyrosine-protein kinase JAK1 (Homo sapiens) (UniProt P23458). Put plainly: Inhibition of JAK1 in human A-375 cells at 5 uM by KiNativ Profiling analysis relative to control. It counts as cell-based.
The target of test [6] is Serine/threonine-protein kinase 38 (Homo sapiens) (UniProt Q15208). Put plainly: Inhibition of NDR1 Lys1 labeling site in human A-375 cells at 5 uM by KiNativ Profiling analysis relative to control. It counts as cell-based.
Test [7] deals with 5'-AMP-activated protein kinase catalytic subunit alpha-1 (Homo sapiens) (UniProt Q13131). In words: Inhibition of AMPKa1 ATP Loop labeling site in human A-375 cells at 0.5 uM by KiNativ Profiling analysis relative to control. In kind it is cell-based. A digest of the protocol: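 Live A375 melanoma cells were treated with compound at 5 or 0.5 μM, then lysed. The lysates were labeled with a lysine-reactive ATP or ADP-biotin probe. Kinase protection from probe labeling was measured by KiNativ.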

The target of test [8] is Cyclin-dependent kinase 6 (Homo sapiens) (UniProt Q00534). Put plainly: Inhibition of CDK6 Lys2 labeling site in human A-375 cells at 0.5 uM by KiNativ Profiling analysis relative to control. It counts as cell-based. A digest of the protocol:
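Live A375 melanoma cells were treated with compound at 5 or 0.5 μM. The cells were then lysed, and the lysates were labeled with a lysine-reactive ATP or ADP-biotin acyl probe (KiNativ). Inhibition is the compound's protection of each kinase labeling-site peptide from probe labeling, relative to untreated control.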

Test [9] addresses T2, Serine/threonine-protein kinase TBK1 (Homo sapiens) (UniProt Q9UHD2).
T2 sequence (whole entry): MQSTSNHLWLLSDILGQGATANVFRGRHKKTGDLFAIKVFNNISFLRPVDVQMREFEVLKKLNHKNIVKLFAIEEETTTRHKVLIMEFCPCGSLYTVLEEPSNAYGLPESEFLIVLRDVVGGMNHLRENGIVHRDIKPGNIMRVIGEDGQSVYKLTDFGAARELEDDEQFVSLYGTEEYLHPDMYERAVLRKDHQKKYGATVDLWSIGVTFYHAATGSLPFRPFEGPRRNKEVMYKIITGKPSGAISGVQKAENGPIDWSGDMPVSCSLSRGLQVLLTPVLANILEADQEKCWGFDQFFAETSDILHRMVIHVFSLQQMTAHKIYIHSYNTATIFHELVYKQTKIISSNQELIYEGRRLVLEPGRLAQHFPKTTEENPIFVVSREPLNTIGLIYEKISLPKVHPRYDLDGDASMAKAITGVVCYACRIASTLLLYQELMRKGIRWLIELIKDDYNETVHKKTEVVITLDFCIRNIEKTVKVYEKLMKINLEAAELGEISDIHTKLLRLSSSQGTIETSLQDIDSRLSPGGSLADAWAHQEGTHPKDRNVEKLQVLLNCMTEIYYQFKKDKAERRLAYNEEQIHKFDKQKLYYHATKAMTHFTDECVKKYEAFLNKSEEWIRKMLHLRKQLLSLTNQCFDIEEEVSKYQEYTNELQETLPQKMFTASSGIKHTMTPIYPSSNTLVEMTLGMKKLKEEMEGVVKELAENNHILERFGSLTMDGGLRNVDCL
In words: Inhibition of TBK1 Lys2 labeling site in human A-375 cells at 0.5 uM by KiNativ Profiling analysis relative to control. It counts as cell-based.

Test [10] deals with T3, Mitogen-activated protein kinase kinase kinase 2 (Homo sapiens) (UniProt Q9Y2U5).
T3 sequence (whole entry): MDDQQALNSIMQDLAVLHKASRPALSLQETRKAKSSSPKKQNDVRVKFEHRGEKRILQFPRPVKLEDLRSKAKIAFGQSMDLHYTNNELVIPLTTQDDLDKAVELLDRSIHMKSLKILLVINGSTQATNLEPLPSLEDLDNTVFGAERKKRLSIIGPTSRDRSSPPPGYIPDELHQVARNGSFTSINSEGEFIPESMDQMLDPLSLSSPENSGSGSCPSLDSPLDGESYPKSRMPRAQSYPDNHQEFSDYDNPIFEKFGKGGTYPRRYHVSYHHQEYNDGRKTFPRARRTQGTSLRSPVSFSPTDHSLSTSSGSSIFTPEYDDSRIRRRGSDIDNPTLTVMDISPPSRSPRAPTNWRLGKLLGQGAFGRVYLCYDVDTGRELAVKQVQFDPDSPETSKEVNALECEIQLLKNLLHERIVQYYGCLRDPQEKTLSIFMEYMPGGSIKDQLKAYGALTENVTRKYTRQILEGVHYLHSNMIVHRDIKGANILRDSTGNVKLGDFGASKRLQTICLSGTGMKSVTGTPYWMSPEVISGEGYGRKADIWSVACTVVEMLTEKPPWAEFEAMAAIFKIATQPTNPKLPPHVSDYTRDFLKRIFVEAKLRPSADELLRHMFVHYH
Put plainly: Inhibition of MAP3K2 Lys1 labeling site harbouring VYLCYDVDTGRELAVKQVQFDPDSPETSKEVNALECEIQLLK in human A-375 cells at 0.5 uM by KiNativ Profiling analysis relative to control. It counts as cell-based.

Test [11] addresses Serine/threonine-protein kinase 26 (Homo sapiens) (UniProt Q9P289). Put plainly: Inhibition of MST4 Lys1 labeling site in human A-375 cells at 0.5 uM by KiNativ Profiling analysis relative to control. In kind it is cell-based.
The target of test [12] is T2, Serine/threonine-protein kinase TBK1 (Homo sapiens). Put plainly: Inhibition of TBK1 Lys2 labeling site in human A-375 cells at 0.05 uM by KiNativ Profiling analysis relative to control. In kind it is cell-based.
Test [13] has as its target Serine/threonine-protein kinase 10 (Homo sapiens) (UniProt O94804). In words: Inhibition of LOK Lys1 labeling site harbouring ETGALAAAKVIETK in human A-375 cells at 0.05 uM by KiNativ Profiling analysis relative to control. It counts as cell-based.
The target in test [14] is 3-phosphoinositide-dependent protein kinase 1 (Homo sapiens) (UniProt O15530). In words: Inhibition of PDK1 Protein Kinase Domain in human A-375 cells at 0.05 uM by KiNativ Profiling analysis relative to control.
Test [15] concerns GEN2.2. In words: Inhibition of CL097 induced JNK1/2 phosphorylation level in human GEN2.2 cells at 1 uM preincubated with compound for 1 hr followed by CL097 stimulation and measured after 30 mins by Western blot analysis. It counts as functional, cell-based. A digest of the protocol:
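Gen2.2 cells were pretreated with compound at 1 μM for 1 h, then stimulated with CL097 for 30 min. Lysates were analysed by Western blot for phosphorylation of p105, p38 and JNK1/2.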
A general note: Immunoblotting shows a protein as a band on a membrane.

In general, inhibition refers to the change of the read-out against control, counted positive when it falls. One may read the IC50 as the concentration at which inhibition is half-maximal. Higher therefore signals lower potency.

T1 sequence (P16591 whole entry, looked up): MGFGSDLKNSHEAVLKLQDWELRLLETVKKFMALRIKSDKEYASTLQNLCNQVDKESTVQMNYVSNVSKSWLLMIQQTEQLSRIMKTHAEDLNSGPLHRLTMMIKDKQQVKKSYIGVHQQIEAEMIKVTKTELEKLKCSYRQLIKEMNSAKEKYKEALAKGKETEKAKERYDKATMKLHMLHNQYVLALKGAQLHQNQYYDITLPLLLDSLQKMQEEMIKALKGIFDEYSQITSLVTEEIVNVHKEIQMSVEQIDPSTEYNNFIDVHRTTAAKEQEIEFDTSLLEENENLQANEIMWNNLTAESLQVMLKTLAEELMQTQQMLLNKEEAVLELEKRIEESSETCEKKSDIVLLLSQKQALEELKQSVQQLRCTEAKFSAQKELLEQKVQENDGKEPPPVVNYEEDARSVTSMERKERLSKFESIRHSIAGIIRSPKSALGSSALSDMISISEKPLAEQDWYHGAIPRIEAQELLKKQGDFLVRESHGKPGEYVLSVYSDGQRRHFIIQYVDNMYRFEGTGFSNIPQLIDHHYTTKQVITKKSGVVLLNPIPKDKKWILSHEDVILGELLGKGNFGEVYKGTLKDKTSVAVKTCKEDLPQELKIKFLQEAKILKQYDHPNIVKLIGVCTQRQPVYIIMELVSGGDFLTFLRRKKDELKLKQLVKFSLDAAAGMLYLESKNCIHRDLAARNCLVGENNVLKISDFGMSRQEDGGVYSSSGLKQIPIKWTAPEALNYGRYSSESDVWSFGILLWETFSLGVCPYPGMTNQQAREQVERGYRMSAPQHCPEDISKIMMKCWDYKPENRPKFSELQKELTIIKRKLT
Serine/threonine-protein kinase 26 (Homo sapiens), sequence (Q9P289 2-416 limits assumed): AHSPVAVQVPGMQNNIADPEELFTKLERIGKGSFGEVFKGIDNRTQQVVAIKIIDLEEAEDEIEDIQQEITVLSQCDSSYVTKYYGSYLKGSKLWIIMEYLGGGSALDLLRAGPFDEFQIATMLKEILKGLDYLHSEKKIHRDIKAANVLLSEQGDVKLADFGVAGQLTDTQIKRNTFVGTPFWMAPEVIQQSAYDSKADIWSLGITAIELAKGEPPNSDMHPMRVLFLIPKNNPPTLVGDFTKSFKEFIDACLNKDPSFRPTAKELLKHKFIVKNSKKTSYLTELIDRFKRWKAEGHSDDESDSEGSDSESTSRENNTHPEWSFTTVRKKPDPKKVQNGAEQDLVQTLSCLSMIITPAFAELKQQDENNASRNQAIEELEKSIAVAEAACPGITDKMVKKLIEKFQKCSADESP
3-phosphoinositide-dependent protein kinase 1 (Homo sapiens), sequence (O15530 whole entry, looked up, the tested form may be a part): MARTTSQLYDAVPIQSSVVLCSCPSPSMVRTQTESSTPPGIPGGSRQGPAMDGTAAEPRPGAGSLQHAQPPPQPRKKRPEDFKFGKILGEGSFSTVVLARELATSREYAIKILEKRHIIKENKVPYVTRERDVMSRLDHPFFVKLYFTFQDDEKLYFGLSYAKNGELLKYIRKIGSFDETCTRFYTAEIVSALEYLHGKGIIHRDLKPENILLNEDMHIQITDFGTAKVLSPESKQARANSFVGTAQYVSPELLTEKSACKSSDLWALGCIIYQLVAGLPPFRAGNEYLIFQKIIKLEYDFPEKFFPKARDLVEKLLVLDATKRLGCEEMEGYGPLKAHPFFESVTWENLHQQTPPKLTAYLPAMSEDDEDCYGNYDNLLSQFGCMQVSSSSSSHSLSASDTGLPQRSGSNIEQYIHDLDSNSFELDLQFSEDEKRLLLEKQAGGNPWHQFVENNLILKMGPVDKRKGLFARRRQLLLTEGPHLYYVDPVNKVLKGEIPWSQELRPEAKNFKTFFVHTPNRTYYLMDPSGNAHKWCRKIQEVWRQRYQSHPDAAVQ
Proto-oncogene tyrosine-protein kinase Src, sequence (P12931 2-536 limits assumed): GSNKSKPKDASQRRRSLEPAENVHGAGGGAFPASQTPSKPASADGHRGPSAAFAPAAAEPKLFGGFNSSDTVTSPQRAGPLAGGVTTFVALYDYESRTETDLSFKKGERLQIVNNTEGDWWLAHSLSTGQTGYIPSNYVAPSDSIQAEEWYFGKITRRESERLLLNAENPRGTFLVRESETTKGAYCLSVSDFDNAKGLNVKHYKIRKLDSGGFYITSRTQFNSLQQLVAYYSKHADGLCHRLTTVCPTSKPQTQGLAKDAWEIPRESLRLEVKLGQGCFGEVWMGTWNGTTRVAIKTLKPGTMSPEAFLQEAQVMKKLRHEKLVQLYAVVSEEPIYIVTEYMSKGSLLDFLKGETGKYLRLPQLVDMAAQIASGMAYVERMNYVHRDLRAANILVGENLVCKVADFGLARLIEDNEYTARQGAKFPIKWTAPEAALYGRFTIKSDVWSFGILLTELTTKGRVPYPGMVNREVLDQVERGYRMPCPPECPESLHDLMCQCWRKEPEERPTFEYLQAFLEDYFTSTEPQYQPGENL
Mitogen-activated protein kinase 14, sequence (Q16539 whole entry): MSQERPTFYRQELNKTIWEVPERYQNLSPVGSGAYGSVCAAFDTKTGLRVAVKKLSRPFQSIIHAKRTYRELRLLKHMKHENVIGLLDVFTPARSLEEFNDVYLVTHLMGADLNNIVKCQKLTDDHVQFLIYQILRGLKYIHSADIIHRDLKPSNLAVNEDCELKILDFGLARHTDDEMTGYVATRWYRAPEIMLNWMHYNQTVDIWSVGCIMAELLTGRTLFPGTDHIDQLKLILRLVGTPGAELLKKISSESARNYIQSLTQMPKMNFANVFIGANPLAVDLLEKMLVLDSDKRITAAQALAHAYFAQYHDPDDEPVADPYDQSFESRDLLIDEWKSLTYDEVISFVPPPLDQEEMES
Serine/threonine-protein kinase 10 (Homo sapiens), sequence (O94804 whole entry, looked up, the tested form may be a part): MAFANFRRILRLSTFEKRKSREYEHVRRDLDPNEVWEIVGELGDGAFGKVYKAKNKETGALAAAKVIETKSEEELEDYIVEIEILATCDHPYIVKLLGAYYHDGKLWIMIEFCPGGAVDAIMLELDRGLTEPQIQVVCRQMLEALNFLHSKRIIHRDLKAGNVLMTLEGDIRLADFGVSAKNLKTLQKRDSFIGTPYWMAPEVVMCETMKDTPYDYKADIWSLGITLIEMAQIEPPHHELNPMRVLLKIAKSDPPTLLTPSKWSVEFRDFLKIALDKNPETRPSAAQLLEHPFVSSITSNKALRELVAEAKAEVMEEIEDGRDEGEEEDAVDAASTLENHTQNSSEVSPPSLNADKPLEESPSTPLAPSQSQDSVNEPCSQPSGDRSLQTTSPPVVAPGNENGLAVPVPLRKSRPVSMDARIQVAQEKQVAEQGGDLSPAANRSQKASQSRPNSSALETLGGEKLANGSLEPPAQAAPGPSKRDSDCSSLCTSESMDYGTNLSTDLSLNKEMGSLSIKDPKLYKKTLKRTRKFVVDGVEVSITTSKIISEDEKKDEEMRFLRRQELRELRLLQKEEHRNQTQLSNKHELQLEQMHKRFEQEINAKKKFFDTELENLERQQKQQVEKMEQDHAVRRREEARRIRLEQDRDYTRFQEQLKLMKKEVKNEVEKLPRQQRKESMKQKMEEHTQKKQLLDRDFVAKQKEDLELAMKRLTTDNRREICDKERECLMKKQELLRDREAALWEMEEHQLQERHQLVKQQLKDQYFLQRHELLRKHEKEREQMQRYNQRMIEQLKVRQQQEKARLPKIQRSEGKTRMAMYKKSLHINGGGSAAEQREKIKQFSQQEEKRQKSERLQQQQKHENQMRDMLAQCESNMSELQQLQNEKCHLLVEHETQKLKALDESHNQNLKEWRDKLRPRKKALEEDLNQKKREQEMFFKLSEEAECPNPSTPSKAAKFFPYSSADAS
Cyclin-dependent kinase 6 (Homo sapiens), sequence (Q00534 whole entry): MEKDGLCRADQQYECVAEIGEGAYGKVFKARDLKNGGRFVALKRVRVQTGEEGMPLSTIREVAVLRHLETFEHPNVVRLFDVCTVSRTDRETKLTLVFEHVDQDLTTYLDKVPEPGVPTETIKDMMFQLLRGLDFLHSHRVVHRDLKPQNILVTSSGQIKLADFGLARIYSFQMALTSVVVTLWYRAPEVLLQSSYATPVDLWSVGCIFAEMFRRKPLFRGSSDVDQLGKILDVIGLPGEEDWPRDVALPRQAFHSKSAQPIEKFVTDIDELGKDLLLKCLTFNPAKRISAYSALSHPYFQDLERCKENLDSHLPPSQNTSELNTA
Serine/threonine-protein kinase 38 (Homo sapiens), sequence (Q15208 2-465 limits assumed): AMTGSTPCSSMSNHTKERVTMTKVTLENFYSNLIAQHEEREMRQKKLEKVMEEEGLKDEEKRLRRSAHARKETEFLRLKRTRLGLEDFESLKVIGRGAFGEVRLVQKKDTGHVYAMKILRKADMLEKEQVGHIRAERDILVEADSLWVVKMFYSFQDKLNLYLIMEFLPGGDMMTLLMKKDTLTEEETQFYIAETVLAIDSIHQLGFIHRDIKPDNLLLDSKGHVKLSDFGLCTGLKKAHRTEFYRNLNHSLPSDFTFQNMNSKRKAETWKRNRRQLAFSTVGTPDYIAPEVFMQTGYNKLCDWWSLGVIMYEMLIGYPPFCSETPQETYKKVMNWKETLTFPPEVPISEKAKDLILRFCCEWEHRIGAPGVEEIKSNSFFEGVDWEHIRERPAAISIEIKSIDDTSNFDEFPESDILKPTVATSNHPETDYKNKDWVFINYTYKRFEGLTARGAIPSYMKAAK
5'-AMP-activated protein kinase catalytic subunit alpha-1 (Homo sapiens), sequence (Q13131 whole entry, looked up): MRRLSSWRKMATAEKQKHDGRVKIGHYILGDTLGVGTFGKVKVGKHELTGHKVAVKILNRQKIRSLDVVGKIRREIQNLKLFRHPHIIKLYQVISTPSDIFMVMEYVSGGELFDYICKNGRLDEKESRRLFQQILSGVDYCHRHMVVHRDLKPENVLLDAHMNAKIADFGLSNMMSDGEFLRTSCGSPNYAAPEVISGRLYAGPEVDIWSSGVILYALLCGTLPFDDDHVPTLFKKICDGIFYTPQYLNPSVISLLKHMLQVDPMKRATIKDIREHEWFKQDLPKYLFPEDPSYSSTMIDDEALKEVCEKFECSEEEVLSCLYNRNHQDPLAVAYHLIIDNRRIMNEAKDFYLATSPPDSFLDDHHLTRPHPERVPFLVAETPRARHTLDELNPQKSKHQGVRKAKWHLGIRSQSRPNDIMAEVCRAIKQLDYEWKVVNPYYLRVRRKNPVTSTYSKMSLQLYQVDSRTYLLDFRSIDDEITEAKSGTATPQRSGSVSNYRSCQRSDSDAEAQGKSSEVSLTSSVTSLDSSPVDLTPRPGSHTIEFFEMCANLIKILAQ

Regarding `CCN1CCN(Cc2ccc(NC(=O)c3ccc(C)c(/C=C/c4cnc5[nH]ccc5c4OC)c3)cc2C(F)(F)F)CC1`, the inhibition in test [1] is 69.2%; in [2], 30%; in [4], 77.9%; in [5], 27%; in test [6] it was 3.3%; in test [7], -2.7%. Besides, the inhibition in [8] is 11.4%; in test [9], 16.9%; in test [10], -0.7%; in test [11], 2.8%; in [12], 19.8%; in test [13], 39.6%. In test [14], the inhibition was -1.5%. This compound showed an IC50 in test [3] of 204 nM.

Take `CCN1CCN(Cc2ccc(NC(=O)c3ccc(C)c(Oc4ccnc5[nH]ccc45)c3)cc2C(F)(F)F)CC1`: the inhibition in test [1] is 51.9%; in test [2], 87%; in [4], 98.1%; in test [5], 3.9%; in [6], -0.8%; in [7] it was -0.8%. The inhibition in [8] was 3.9%; in test [9] it was 35.7%; in test [10], 17.4%; in test [11], -0.4%; in [12] it was 29.2%; in [13], 40.5%. The inhibition in [14] came out at 11.2%. The same compound came in with a 50% inhibitory concentration (IC50) in test [3] of 113 nM. Also, the inhibition result in [15] was “Active”.

On to `CNc1cc(Oc2cc(C(=O)Nc3cc(-n4cnc(C)c4)cc(C(F)(F)F)c3)ccc2C)ncn1`, for which the inhibition entry in [15] is “inactive”.
